Hits are enriched below; roughly 2% of the tested compounds scored in any of these assays.
MBD2 inh: blocks human MBD2 binding to methylated DNA; actives 0.31% (n = 370,000); Q9UBB5; inhibition, % at 4.4 µM; TR-FRET, MBD2 binding to methylated oligonucleotide; in the data active = inhibition above about 13%
UHRF1 MBD2 ctr: blocks human UHRF1 binding to methylated DNA; Q96T88; UHRF1 binding to methylated oligo, TR-FRET; inhibition, % at 4.4 µM; actives 0.75% (n = 370,000); in the data active = inhibition above about 21%;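 also: UHRF1 SRA domain binding a hemimethylated CpG hairpin DNA probe; 0% = median of test compound wells and 100% = reference inhibitor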
TDP2 absorb: TDP2 (human) inhibition, absorbance primary screen; O95551; inhibition, % at 12.8 µM; recombinant TDP2, T5PNP hydrolysis, p-nitrophenol absorbance 415 nm; actives 0.34% (n = 370,000); AID 720702;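 active = inhibition above the mean of all tested compounds plus 3 SD, set per campaign, cut at about 25% in these data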;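 also: 0% = DMSO with enzyme and 100% = buffer with substrate but no TDP2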
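Test system: Human TDP2 enzyme | Reagent: 5 mM T5PNP | Compound dosing: 12.8 µM single point, 1% DMSO | Incubation: Enzyme reaction with compound for 2 h at 37 °C | Technique: p-Nitrophenol epi absorbance | Read-out: % inhibition relative to enzyme-containing and enzyme-free wells | Benchmarks: High control without enzyme, low control DMSO plus TDP2 | Replicates: Singlicate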
LEDGF integ inh: blocks HIV-1 LEDGF/p75-dependent DNA integration | TR-FRET IN-LEDGF/p75 DNA integration, Eu/Cy5 | inhibition, % at 3.7 µM | actives 0.64% (n = 370,000) | AID 743269;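 active = inhibition above the screen-wide mean plus 3 SD, cut at about 13% in these data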;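 also: signal is the Cy5 over europium emission ratio at 671 and 618 nm; 0% = plate median of compound wells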
ASAP1 GAP inh: inhibitors of human ASAP1 ArfGAP activity; Q9ULH1; ASAP1-stimulated ARF1 GTP hydrolysis, GDP FP detection; inhibition, % at 16.5 µM; actives 0.19% (n = 360,000); AID 624377;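 also: 0% = vehicle with enzyme and substrate and 100% = no enzyme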
Target sequence (Q9ULH1 325-724 limits assumed): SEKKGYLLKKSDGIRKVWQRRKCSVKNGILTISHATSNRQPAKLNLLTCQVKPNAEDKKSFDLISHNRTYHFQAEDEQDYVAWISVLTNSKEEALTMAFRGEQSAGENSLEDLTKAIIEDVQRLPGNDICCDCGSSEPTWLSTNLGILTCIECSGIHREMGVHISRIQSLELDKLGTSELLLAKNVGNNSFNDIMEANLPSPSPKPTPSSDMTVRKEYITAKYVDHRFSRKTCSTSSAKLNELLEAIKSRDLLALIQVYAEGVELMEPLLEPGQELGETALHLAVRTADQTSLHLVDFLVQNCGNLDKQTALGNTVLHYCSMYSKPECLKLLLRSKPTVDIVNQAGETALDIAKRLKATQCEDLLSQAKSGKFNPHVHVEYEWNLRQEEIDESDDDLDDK
ARFGAP1 inhibitor: rat ARFGAP1 inhibition | inhibition, % at 16.5 µM | AID 651572 | Arfgap1-stimulated ARF1 GTP hydrolysis, GDP FP detection | actives 0.26% (n = 360,000);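 active = inhibition above a per-plate limit, mean inhibition of low control wells plus 3 SD, cut at about 25% in these data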;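 also: 0% = DMSO wells with enzyme and 100% = wells lacking Arfgap1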
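Material – truncated rat Arfgap1 GAP domain · Buffer or medium – HEPES-based buffer, pH 7.5 · Reagent – human ARF1(Δ1-17)-GTP substrate · Dosing – 16.5 µM single point, 1.26% DMSO · Schedule – GTP hydrolysis reaction 2 h at 25 °C · Technique – GDP detection by fluorescence polarization · Benchmarks – No-Arfgap1 wells (100%) versus DMSO full-reaction wells (0%) · Repeats – single replicate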
TDP2 confirm: human TDP2 inhibition, confirmation; shares compounds with TDP2 absorb; AID 743263; actives 22% (n = 1,100); recombinant human TDP2, absorbance read-out; inhibition, % at 12.8 µM;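 also: 0% = vehicle with enzyme and 100% = no enzyme buffer only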
An asterisk follows results filed as active; · = not tested or not shown. Rule as the data show it, unless noted: active = inhibition above about 25%; inactive = the rest.

SMILES	MBD2 inh	UHRF1 MBD2 ctr	TDP2 absorb	LEDGF integ inh	ASAP1 GAP inh	ARFGAP1 inhibitor	TDP2 confirm
COc1ccc2nc(SCC(=O)NCc3ccccc3)[nH]c2c1	4	8	60*	0	-10	6	-2
O=C(O)C(Cc1c[nH]c2ccccc12)NS(=O)(=O)c1ccc(F)cc1 (centres undefined)	0	0	28*	-4	-3	11	-1
COC(=O)C1CN(Cc2ccc(OC)cc2)CCS(=O)(=O)N1Cc1ccc(F)cc1 (centres undefined)	-2	-2	0	2	·	·	·
N#Cc1c(-c2ccccc2)cc(-c2ccc(O)cc2)nc1N	-2	-2	29*	3	-7	3	-5
Cc1cccc(C)c1-n1nnnc1C1(C)Cn2nccc2C(=O)N1Cc1ccc(F)cc1 (centres undefined)	-2	-2	6	4	·	·	·
Cc1ccccc1CN1CCN(C(=O)c2ccc(F)cc2)CC1	1	-1	29*	3	-4	-3	11
Cc1c(C(=O)N2CCCCC2)c(S(=O)(=O)N2CCN(c3ccccc3F)CC2)c(C)n1C	3	-2	-8	3	-3	5	·
O=C(O)/C=C/C(=O)Nc1ccc(O)cc1	-3	-5	34*	14*	-13	14	31*
COc1cc(NCCCNC(C)C)c2nccc(C)c2c1	-9	-3	28*	12	-12	-5	28*
Cc1ccc(CN2C(C(=O)NC3CCCC3)CSCCS2(=O)=O)cc1 (centres undefined)	-4	-1	2	1	·	·	·
Cc1ccc(S(=O)(=O)/N=C2/NC(=O)/C(=C/c3cccnc3)S2)cc1	-1	-1	5	0	-7	18	·
CCCCCN(C(=O)CCC(=O)OCC(=O)NCc1cccc(OC)c1)c1c(N)n(CCCC)c(=O)[nH]c1=O	3	0	75*	0	14	-3	-2
CCOC(=O)[C@@]12CN(C(=O)OC(C)(C)C)CC=C1N(Cc1ccc(OC)cc1)C(=O)[C@H]2CC(=O)N1CCOCC1	3	-4	8	-1	·	·	·
COc1cc(C2C(C#N)=C(N)Oc3n[nH]c(-c4cccnc4)c32)ccc1OCC(N)=O (centres undefined)	-12	-7	52*	9	-5	2	-3
Cc1ccc(C(=O)NCCONC(=O)c2ccc(C)cc2)cc1	0	0	25*	-1	-1	10	-6
CC1=NN(Cc2cc(C(C)(C)C)c(O)c(C(C)(C)C)c2)C(=O)C1	1	-4	25*	-1	-10	-1	0
COc1ccccc1/C=C/c1nc(S(=O)(=O)c2ccccc2)c(N2CCC(C(N)=O)CC2)o1	-7	-1	26*	4	-2	4	-11
CC(=NNC(=O)CSc1nnc(-c2ccccc2)n1-c1ccccc1)c1cccc([N+](=O)[O-])c1	-1	0	-4	1	·	·	·
CCOc1ccccc1NC(=O)C(NCCN(C)C)c1ccccc1 (centres undefined)	-1	0	27*	1	8	10	13
C=CCn1c(SCC(=O)c2ccc(F)cc2)nnc1-c1ccc(F)cc1	-4	0	10	2	·	·	·
CCCCNC(=O)C[C@H]1C[C@@]2(C(=O)OC)C(=C[C@H](C(C)(C)C)O[C@@H]2C)N(Cc2ccc(Cl)cc2Cl)C1=O	0	0	-10	-2	·	·	·
c1cc(-c2ccc(CN3CCOCC3)cc2)n2ccnc2c1	2	-1	7	2	2	0	·
Cc1cccn2c(=O)c3cc(C(=O)NC4CCCC4)n(C)c3nc12	-2	-2	12	2	-7	0	·
COc1cc(NC(=O)C2CCCN(S(=O)(=O)c3ccc(C)cc3)C2)cc(OC)c1 (centres undefined)	1	-3	2	3	·	·	·

Screens: PubChem BioAssay, The Scripps Research Institute Molecular Screening Center
